{"source": "ChEMBL document CHEMBL1131126", "about": "“Naamidine A is an antagonist of the epidermal growth factor receptor and an in vivo active antitumor agent” (J Med Chem, 1998)", "type_in_all_cases": "functional", "key": {"[1]": {"organism": "Mus musculus", "assay": "Selectivity for EGF over insulin receptors", "method_in_brief": "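Ratio of insulin-stimulated IC50 to EGF-stimulated IC50, both from [3H]thymidine incorporation in EGF receptor-transfected NIH3T3 cells (1 h preincubation, 16 h mitogen stimulation, 1-h label).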"}, "[2]": {"system": "A-431", "assay": "In vivo inhibitory activity against A431 tumor implanted in athymic mice at 25 mg/kg […]", "details": "Mus musculus", "method_in_brief": "(§1)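 A431 squamous carcinoma cells (EGF receptor-overexpressing) implanted under the kidney capsule of athymic mice, N = 6 per group. Dosed once daily for 5 days starting the day after implantation. Tumor size assessed 7 days after implantation; result given as % inhibition of tumor growth, with deaths counted per group.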"}, "[3]": {"system": "A-431", "assay": "In vivo inhibitory activity against A431 tumor implanted in athymic mice at 3.13 mg/kg […]", "details": "Mus musculus", "method_in_brief": "as §1"}, "[4]": {"system": "A-431", "assay": "In vivo inhibitory activity against A431 tumor implanted in athymic mice at 50 mg/kg […]", "details": "Mus musculus", "method_in_brief": "as §1"}, "[5]": {"system": "A-431", "assay": "In vivo inhibitory activity against A431 tumor implanted in athymic mice at 12.5 mg/kg […]", "details": "Mus musculus", "method_in_brief": "as §1"}}}
{"smiles": "COc1ccc(Cc2cn(Cc3ccc(OC)cc3)c(NC3=NC(=O)N(C)C3=O)n2)cc1", "values": [{"measurement": "Selectivity", "setting": "[1]", "value": 0.18}]}
{"smiles": "COc1ccc(Cc2cn(Cc3ccc(O)cc3)c(NC3=NC(=O)N(C)C3=O)n2)cc1", "values": [{"measurement": "Selectivity", "setting": "[1]", "value": 0.43}]}
{"smiles": "COc1ccc(Cc2nc(NC3=NC(=O)N(C)C3=O)n(C)c2Cc2ccc(O)cc2)cc1", "values": [{"measurement": "inhibition in vivo at 25 mg/kg", "setting": "[2]", "value": 87.4, "unit": "%"}, {"measurement": "inhibition in vivo at 3.13 mg/kg", "setting": "[3]", "value": 35, "unit": "%"}, {"measurement": "inhibition in vivo at 50 mg/kg", "setting": "[4]", "value": 96.4, "unit": "%"}, {"measurement": "Selectivity", "setting": "[1]", "value": 21}, {"measurement": "inhibition in vivo at 12.5 mg/kg", "setting": "[5]", "value": 52, "unit": "%"}]}
